In paper PMC6767012 (Clinical Pharmacology in Drug Development, 2018):
Like-named read-outs stand apart in the source and are kept apart here.

Key:
[1] = format: in vivo, human; details: single oral 180 mg; for Effect of high-fat meal on total exposure (AUC): fed vs fasted; for Reduction of Cmax under fed versus fasted conditions: high-fat meal; for half-life: t1/2 (terminal elimination half-life)
[2] = Food effect study: safety and tolerability; format: in vivo, human; details: for Incidence of treatment-emergent adverse events (TEAEs): single oral 180 mg, healthy subjects
Procedure, shortened: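 Phase 1, single-centre, randomised, open-label, 2-period, 2-sequence crossover in healthy nonsmoking adults aged 18–55, BMI 18–30 kg/m2, at least 50 kg. Single morning oral dose (2 × 90-mg tablets) with about 240 mL water, after an overnight fast of at least 10 h, or with a standardised high-fat meal 30 ± 5 min before dosing. Washout at least 16 days. Adverse events were tracked until 7 days after the last dose, alongside vital signs, haematology, chemistry, urinalysis, physical exams and 12-lead ECG.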

ALK+ NSCLC = details: 180 mg orally once daily with 7-day lead-in at 90 mg; crizotinib-refractory ALK+ NSCLC; cited from earlier work
[3] = cited from earlier work
[4] = single oral 180-mg dose, healthy subjects; cited from earlier work
ALK resistance mutations = details: nonclinical studies; cited from earlier work
CYP2C8 and CYP3A4 = details: human liver microsomes and hepatocytes; cited from earlier work
[5] = healthy subjects; cited from earlier work
[6] = patients with advanced ALK+ NSCLC; cited from earlier work
[7] = cited from earlier work; remark: listed apart in the source

COc1cc(N2CCC(N3CCN(C)CC3)CC2)ccc1Nc1ncc(Cl)c(Nc2ccccc2P(C)(C)=O)n1 [Brigatinib]
Effect of high-fat meal on total exposure (AUC) [1]: no effect
Effect of high-fat meal on total exposure (AUC) ([1]; listed as brigatinib): similar
Reduction of Cmax under fed versus fasted conditions [1]: 13%
Reduction of Cmax under fed versus fasted conditions ([1]; listed as brigatinib): approximately 13%
Cmax ([1]; human, plasma, po, 180 mg, Geometric mean (% CV), fasted, N = 21): 701 ng/mL
Cmax ([1]; human, plasma, po, 180 mg, Geometric mean (% CV), fed (high-fat meal), N = 24): 605 ng/mL
Cmax ([1]; human, plasma, po, 180 mg, Mean (SD), fed (high-fat meal), healthy subjects, N = 24): 622 ng/mL
Tmax ([1]; human, plasma, po, 180 mg, Tmax, Median (minimum-maximum), fed (high-fat meal), N = 24): 5 h
half-life ([1]; human, plasma, po, 180 mg, Mean (SD), fasted, N = 21): 31 h
half-life ([1]; human, plasma, po, 180 mg, Mean (SD), fed (high-fat meal), N = 24): 31.1 h
Subjects with cough ([2]; fasted): 24%
Subjects with headache ([2]; fasted): 14%
Subjects with nausea ([2]; fasted): 14%
Subjects with somnolence ([2]; fasted): 14%
Abnormalities in laboratory findings, vital signs, ECGs, or physical examination ([2]; fasted and fed): no clinically significant abnormalities
Deaths or serious TEAEs ([2]; fasted and fed): No deaths or serious TEAEs
Intensity of TEAEs ([2]; fasted and fed): mild
Incidence of treatment-emergent adverse events (TEAEs) ([2]; fasted): 48%
Subjects with headache ([2]; fed): 4%
Subjects with nausea ([2]; fed): 4%
Subjects with somnolence ([2]; fed): 4%
Incidence of treatment-emergent adverse events (TEAEs) ([2]; fed (high-fat meal)): 46%
Confirmed objective response rate (ALK+ NSCLC): 56%
Median progression-free survival (ALK+ NSCLC): 16.7 months
Steady-state systemic exposure versus dose ([3]; 60 mg to 240 mg once daily): dose proportional
Geometric mean apparent oral clearance at steady-state ([3]; 180 mg orally once daily): 10.6 L/h
Mean plasma elimination half-life ([3]; 180 mg orally once daily): 25 h
Administered dose excreted in the feces [4]: 65%
Administered dose excreted in the urine [4]: 25%
Activity against all ALK resistance mutations tested (ALK resistance mutations): potent activity
Metabolizing enzymes (CYP2C8 and CYP3A4): cytochrome P450 (CYP)2C8 and CYP3A4

C[C@@H](Oc1cc(-c2cnn(C3CCNCC3)c2)cnc1N)c1c(Cl)ccc(F)c1Cl [Crizotinib]
Decrease of exposure (both Cmax and AUC) following a high-fat meal [5]: 14%

Cc1cc(Nc2ncc(Cl)c(Nc3ccccc3S(=O)(=O)C(C)C)n2)c(OC(C)C)cc1C1CCNCC1 [ceritinib]
Cmax and AUC0–24 of 450 mg taken with food versus 750 mg fasted [6]: comparable
Incidence of gastrointestinal toxicities, 450 mg with food versus 750 mg fasted [6]: lower incidence
Effect of food on exposure [7]: increases exposure
